ChEMBL document CHEMBL2331435, “Structure-activity relationship study of vitamin k derivatives yields highly potent neuroprotective agents” (J Med Chem, 2013)
Activity calls are given as the source filed them. The rule behind the calls is not given here.

How the values were obtained:
HT-22 [1] = experiment: Antioxidant activity in mouse HT22 cells assessed as prevention of glutamate-induced intracellular accumulation of free radicals at 250 nM after 8 hrs by spectrofluorometric analysis; assay type: functional, cell-based
Method in brief: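 HT22 cells were seeded at 5.0 × 10^3 per well and cultured overnight, then given 10 mM glutamate plus compound for 8 h. Rho123 was added at 5 μM final for 20 min, cells were washed twice with HBSS, and oxidized Rho123 fluorescence was read at 500 nm excitation and 536 nm emission.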

[2] = tested on: Radical scavenging activity; experiment: Antioxidant activity assessed as DPPH free radical scavenging activity at 20 uM; assay type: functional
Method in brief: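 Test agents at 20 μM final, added to 100 μM DPPH in methanol; absorbance at 517 nm monitored immediately for 10 min. Trolox and ascorbic acid served as positive controls, and the rate of absorbance loss was taken as antioxidant potency.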

Mus musculus [3] = experiment: Toxicity in BALB/cByJ mouse assessed as outward signs of distress at 50 mg/kg, ip daily for 3 weeks measured 2 hrs after final injection; assay type: organism-based; parameters: dose 50 mg/kg, route intraperitoneal; conditions: in vivo
HT-22 [4] = experiment: Antioxidant activity in mouse HT22 cells assessed as upregulation of NQO1 protein expression 8 hrs by Western blotting analysis; assay type: functional, cell-based
HT-22 [5] = experiment: Neuroprotective activity in mouse HT22 cells assessed as reduction of glutamate-induced mitochondrial superoxide generation at 250 nM after 8 hrs by MitoSOX RED staining-based fluorescence microscopic analysis; assay type: functional, cell-based
Method in brief: (§1)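 HT22 cells were given 10 mM glutamate plus compound for 8 h, then co-stained with MitoSOX Red (5 μM final) and Mitotracker Deep Red (10 nM final) for 20 min. Cells were washed twice with HBSS and imaged live by fluorescence microscopy in HBSS.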

HT-22 [6] = experiment: Antioxidant activity in mouse HT22 cells assessed as reduction in glutamate-induced upregulation of HO1 gene expression at 250 nM after 16 hrs by qRT-PCR analysis relative to glutamate-treated control; assay type: functional, cell-based
Method in brief: (§2)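 HT22 cells were seeded at 3.0 × 10^5 per well and cultured overnight, then treated with or without 10 mM glutamate plus compound (DMSO stock) for 16 h. Cells were trypsinized and washed in cold Ca/Mg-free HBSS. HO-1 and NQO-1 mRNA were measured by qRT-PCR with β2-microglobulin as reference gene, and fold change was calculated by the Livak method.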

HT-22 [7] = experiment: Neuroprotective activity in mouse HT22 cells assessed as reduction of glutamate-induced mitochondrial fragmentation at 250 nM after 8 hrs by Mitotracker DR staining-based fluorescence microscopic analysis; assay type: functional, cell-based; method in brief: as §1
Mus musculus [8] = experiment: Toxicity in BALB/cByJ mouse assessed as weight loss at 50 mg/kg, ip daily for 3 weeks measured 2 hrs after final injection; assay type: organism-based; parameters: dose 50 mg/kg, route intraperitoneal; conditions: in vivo
HT-22 [9] = experiment: Neuroprotective activity in mouse HT22 cells assessed as prevention from tBuOOH-induced oxidative cell death after 3 hrs by MTS assay; assay type: functional, cell-based
Method in brief: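 HT22 cells were seeded at 5.0 × 10^3 per well and cultured overnight, then exposed to 50 μM t-BuOOH (final) plus compound for 3 h. Medium was removed, cells were washed with HBSS and returned to normal medium. MTS was added 24 h after initial treatment, absorbance was read at 490 nm after 2 h, and viability was expressed as percent of untreated cells.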

[10] = Therapeutic index, ratio of cytotoxic TC50 for mouse HT22 cells to neuroprotective PD50 for mouse HT22 cells; assay type: cell-based, HT-22; conditions: read-out: TI
HT-22 [11] = experiment: Ratio of VK2 IC50 to 2-((4-Chlorobenzyl)amino)naphthalene-1,4-dione IC50 for prevention from glutamate-induced oxidative cell death in mouse HT22 cells; assay type: functional
HT-22 [12] = experiment: Antioxidant activity in mouse HT22 cells assessed as upregulation of HO1 gene expression at 250 nM after 16 hrs by qRT-PCR analysis in the absence of glutamate; assay type: functional, cell-based; method in brief: as §2
Mus musculus [13] = experiment: Toxicity in BALB/cByJ mouse assessed as outward signs of pain at 50 mg/kg, ip daily for 3 weeks measured 2 hrs after final injection; assay type: organism-based; parameters: dose 50 mg/kg, route intraperitoneal; conditions: in vivo
[14] = biological target: T1, Serine/threonine-protein phosphatase PGAM5, mitochondrial (Mus musculus) (UniProt Q8BX10); experiment: Inhibition of glutamate-induced increase in lower band of PGAM5 in mouse HT22 cells at 125 nM after 16 hrs by Western blotting analysis; assay type: cell-based; conditions: HT-22
T1 sequence (whole entry): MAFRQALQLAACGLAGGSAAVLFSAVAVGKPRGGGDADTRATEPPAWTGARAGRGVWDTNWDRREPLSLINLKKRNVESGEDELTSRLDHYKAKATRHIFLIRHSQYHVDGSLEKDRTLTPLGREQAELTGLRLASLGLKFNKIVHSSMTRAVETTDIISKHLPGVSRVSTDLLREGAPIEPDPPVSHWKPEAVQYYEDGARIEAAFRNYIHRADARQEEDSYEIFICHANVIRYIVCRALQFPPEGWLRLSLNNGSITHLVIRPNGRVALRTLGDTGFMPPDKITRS
Method in brief: (§3)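 HT22 cells were treated with 10 mM glutamate plus compound for 16 h, harvested, and lysed in low-salt buffer (50 mM Tris-HCl pH 7.4, 150 mM NaCl, 10% glycerol, Triton X-100, protease/phosphatase inhibitors) for 30 min with a brief sonication. Lysates were run on 4–12% gels and immunoblotted for phospho-Drp1 Ser637, total Drp1, PGAM5, actin and α-tubulin, then analyzed by densitometry.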

HT-22 [15] = experiment: Neuroprotective activity in mouse HT22 cells assessed as prevention from glutamate-induced oxidative cell death by MTS assay; assay type: functional
Method in brief: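 HT22 cells grown in high-glucose DMEM with 10% FBS and antibiotic-antimycotic at 37°C, 5% CO2. Seeded at 5.0 × 10^3 cells/well overnight, then given 10 mM glutamate (final) plus compound from DMSO stock. MTS added 24 h after treatment, 2 h at 37°C, A490 read. Viability taken as % of untreated cells. PC50 from 12-point titrations; experiments repeated at least four times.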

[16] = Neurotoxicity in mouse HT22 cells assessed as cell viability after 24 hrs by MTS assay; assay type: toxicity, cell-based, HT-22; conditions: read-out: TC50
Method in brief: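 HT22 cells were seeded at 5.0 × 10^3 per well, cultured overnight, and treated with a range of compound concentrations without glutamate for 24 h. MTS was added for 2 h and absorbance read at 490 nm. Viability was expressed as percent of untreated cells, and TC50 was fit from titration curves (7- or 12-point, n = 3–4).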

HT-22 [17] = experiment: Antioxidant activity in mouse HT22 cells assessed as upregulation of NQO1 gene expression at 250 nM after 16 hrs by qRT-PCR analysis in the absence of glutamate; assay type: functional, cell-based; method in brief: as §2
HT-22 [18] = experiment: Antioxidant activity in mouse HT22 cells assessed as reduction in glutamate-induced upregulation of HO1 gene expression at 250 nM after 16 hrs by qRT-PCR analysis relative to untreated control; assay type: functional, cell-based; method in brief: as §2
HT-22 [19] = experiment: Antioxidant activity in mouse HT22 cells assessed as upregulation of HO1 protein expression 8 hrs by Western blotting analysis; assay type: functional, cell-based
HT-22 [20] = experiment: Antioxidant activity in mouse HT22 cells assessed as reduction in glutamate-induced upregulation of NQO1 gene expression at 250 nM after 16 hrs by qRT-PCR analysis relative to glutamate-treated control; assay type: functional, cell-based; method in brief: as §2
Mus musculus [21] = experiment: Toxicity in BALB/cByJ mouse assessed as biochemical parameters at 50 mg/kg, ip daily for 3 weeks measured 2 hrs after final injection; assay type: organism-based; parameters: dose 50 mg/kg, route intraperitoneal; conditions: in vivo
[22] = biological target: Dynamin-1-like protein (Mus musculus) (UniProt Q8K1M6); experiment: Inhibition of glutamate-induced decrease in DRP1 phosphorylation at serine 637 in mouse HT22 cells at 125 nM after 16 hrs by Western blotting analysis; assay type: cell-based; conditions: HT-22; method in brief: as §3
Chain of Dynamin-1-like protein (Mus musculus) (Q8K1M6 whole entry): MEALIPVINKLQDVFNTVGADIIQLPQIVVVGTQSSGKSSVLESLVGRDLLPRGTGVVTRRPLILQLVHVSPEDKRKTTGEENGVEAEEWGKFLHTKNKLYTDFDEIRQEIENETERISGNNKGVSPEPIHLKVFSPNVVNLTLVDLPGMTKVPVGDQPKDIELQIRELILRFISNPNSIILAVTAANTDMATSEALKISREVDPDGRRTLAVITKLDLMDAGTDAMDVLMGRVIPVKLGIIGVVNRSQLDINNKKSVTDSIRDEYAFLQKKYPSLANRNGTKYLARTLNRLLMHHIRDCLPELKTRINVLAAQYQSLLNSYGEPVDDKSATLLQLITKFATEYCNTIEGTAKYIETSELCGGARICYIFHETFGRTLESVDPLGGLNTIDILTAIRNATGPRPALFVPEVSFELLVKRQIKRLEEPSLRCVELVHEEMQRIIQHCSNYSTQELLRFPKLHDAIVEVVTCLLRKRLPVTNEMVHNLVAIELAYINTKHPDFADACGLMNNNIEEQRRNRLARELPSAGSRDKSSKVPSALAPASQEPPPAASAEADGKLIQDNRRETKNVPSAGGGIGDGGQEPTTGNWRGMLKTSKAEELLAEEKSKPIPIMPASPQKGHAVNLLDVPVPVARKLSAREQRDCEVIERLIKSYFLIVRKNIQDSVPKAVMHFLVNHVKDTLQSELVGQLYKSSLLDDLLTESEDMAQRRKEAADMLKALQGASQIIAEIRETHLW

For `O=C1C=C(NCc2cccc(Cl)c2)C(=O)c2ccccc21`, the Activity (HT-22 [1]) was “Active”, the Activity [2] was “inactive” and the Activity (Mus musculus [3]) was “Non-toxic”. For the same molecule, the Activity (HT-22 [4]) was “inactive”, the Activity (HT-22 [5]) was “Active” and the Activity (HT-22 [6]) was “Active”. The Activity (HT-22 [7]) was “Active”, the Activity (Mus musculus [8]) was “Non-toxic” and the Activity (HT-22 [9]) was “Active”. The selectivity ratio [10] was > 3230, the “Ratio IC50” value (HT-22 [11]) was >10 and the Activity (HT-22 [12]) was “inactive”. The Activity (Mus musculus [13]) was “Non-toxic”, the inhibition [14] was “Active” and the PD50 (HT-22 [15]) was 31 nM. The CC50 at 24 h [16] was > 100 µM, the Activity (HT-22 [17]) was “inactive” and the Activity (HT-22 [18]) was “inactive”. For the same molecule, the Activity (HT-22 [19]) was “inactive”, the Activity (HT-22 [20]) was “inactive” and the Activity (Mus musculus [21]) was “Non-toxic”. For the same molecule, the inhibition [22] was “Active”.
